Several values for one entry are separate records, joined by “and”; a condition that tells them apart may be missing. Identical values can stand only once.
What was measured:
B16 [1] = assay: Compound was evaluated in vivo for antitumor activity against B16 melanoma 2 after injecting the compound intravenously for percent T/C; format: functional, Mus musculus
B16 [2] = assay: Compound was evaluated in vivo for antitumor activity against B16 melanoma 2 after injecting the compound intravenously for total dose.; format: functional, Mus musculus
B16 [3] = assay: Compound was evaluated in vivo for antitumor activity against […] B16 melanoma 1 after injecting the compound intravenously for optimal dose; format: functional, Mus musculus
[4] = Compound was evaluated in vivo for antitumor activity against Glasgow osteogenic sarcoma after injecting the compound intravenously for change in body weight.; format: functional, Mus musculus
Procedure, shortened: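 Glasgow osteogenic sarcoma in C57Bl/6-derived hosts: 30-60 mg fragments implanted sc by trocar on day 0. Drug given iv on days 3, 6 and 9, 7 mice per group. Tumors measured by caliper. Median tumor burden recorded on day 10. Body weight change per mouse recorded at nadir. Toxicity-related deaths counted.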

M5076 [5] = assay: Compound was evaluated in vivo for antitumor activity against M5076 after injecting the compound intravenously for optimal dose; format: functional, Mus musculus
M5076 [6] = assay: Compound was evaluated in vivo for antitumor activity against M5076 after injecting the compound intravenously for toxicity related death.; format: functional, Mus musculus
L1210 [7] = assay: Compound was evaluated in vivo for antitumor activity after intraperitoneal administration against L1210(935) for mortality range at an optimal dose of 0.4 mg/kg/injection at 1-4 day schedule.; format: functional, Mus musculus
Procedure, shortened: (§1)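 L1210 leukemia, maintained in DBA/2 mice, was given ip as 10⁵ cells on day 0 to F1 hybrid or strain-of-origin mice over 18 g, in groups of 8. Dosing was ip from day 1, and mortality was checked daily. Median day of death counts dying mice only. %ILS = 100×(treated − control median day of death)/control median. Tumor-free survivors were counted on day 60. Weight change is g/mouse at nadir.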

L1210 [8] = assay: Compound was evaluated in vivo for antitumor activity after intraperitoneal administration against L1210(935) for mortality range at an optimal dose of 0.5 mg/kg/injection at 1,4,7,11day schedule.; format: functional, Mus musculus; procedure, shortened: as §1
L1210 [9] = assay: Compound was evaluated in vivo for antitumor activity after intraperitoneal administration against L1210(935)for change in body weight at an optimal dose of 0.2 mg/kg/injection at 1-4 day schedule.; format: functional, Mus musculus; procedure, shortened: as §1
L1210 [10] = assay: Compound was evaluated in vivo for antitumor activity after intraperitoneal administration against L1210(935)for change in body weight at an optimal dose of 0.5 mg/kg/injection at 1,4,7,11day schedule.; format: functional, Mus musculus; procedure, shortened: as §1
L1210 [11] = assay: Compound was evaluated in vivo for antitumor activity after intraperitoneal administration against L1210(935) for median day of death at an optimal dose of 0.5 mg/kg/injection at 1,4,7,11day schedule.; format: functional, Mus musculus; procedure, shortened: as §1
L1210 [12] = assay: Compound was evaluated in vivo for antitumor activity after intraperitoneal administration against L1210(935) for median day of death at an optimal dose of 0.5 mg/kg/injection at 1 day schedule.; format: functional, Mus musculus; procedure, shortened: as §1
L1210 [13] = assay: Compound was evaluated in vivo for antitumor activity after intraperitoneal administration against L1210(935) for mortality range at an optimal dose of 0.125 mg/kg/injection at 1,4,7,11day schedule.; format: functional, Mus musculus; procedure, shortened: as §1
L1210 [14] = assay: Compound was evaluated in vivo for antitumor activity after intraperitoneal administration against L1210(935) for mortality range at an optimal dose of 0.1 mg/kg/injection at 1-4 day schedule.; format: functional, Mus musculus; procedure, shortened: as §1
L1210 [15] = assay: Compound was evaluated in vivo for antitumor activity after intraperitoneal administration against L1210(935) for total dose at an optimal dose of 0.125 mg/kg/injection at 1,4,7,11day schedule.; format: functional, Mus musculus; procedure, shortened: as §1
L1210 [16] = assay: Compound was evaluated in vivo for antitumor activity after intraperitoneal administration against L1210(935)for % increase in life span at an optimal dose of 0.5 mg/kg/injection at 1,4,7,11day schedule.; format: functional; conditions: Mus musculus, L1210, ip; procedure, shortened: as §1
P388 [17] = assay: Compound was evaluated in vivo for antitumor activity after intraperitoneal administration against P388 (1303) for change in body weight at an optimal dose of 0.75 mg/kg/injection; format: functional, Mus musculus
P388 [18] = assay: Compound was evaluated in vivo for antitumor activity after intraperitoneal administration against P388/L-PAM(14) for median day of death at an optimal dose of 0.4 mg/kg/injection at 1,2,3,4 day schedule.; format: functional, Mus musculus
P388 [19] = assay: Compound was evaluated in vivo for antitumor activity after intraperitoneal administration against P388/L-PAM(14) for median day of death at an optimal dose of 0.5 mg/kg/injection at one day schedule.; format: functional, Mus musculus
P388 [20] = assay: Compound was evaluated in vivo for antitumor activity after intraperitoneal administration against P388/L-PAM(14) for median day of death at an optimal dose of 1 mg/kg/injection; format: functional, Mus musculus
P388 [21] = assay: Compound was evaluated in vivo for antitumor activity after intraperitoneal administration against P388/L-PAM(14) for tumor free survivors at an optimal dose of 0.4 mg/kg/injection at 1,2,3,4 day schedule.; format: functional, Mus musculus
P388 [22] = assay: Compound was evaluated in vivo for antitumor activity after intraperitoneal administration against P388/L-PAM(14) for tumor free survivors at an optimal dose of 0.5 mg/kg/injection at one day schedule on day 60; format: functional, Mus musculus
P388 [23] = assay: Compound was evaluated in vivo for antitumor activity after intraperitoneal administration against P388 (1303) for tumor free survivors at an optimal dose of 0.75 mg/kg/injection on day 60; format: functional, Mus musculus
P388 [24] = assay: Compound was evaluated in vivo for antitumor activity after intraperitoneal administration against P388/L-PAM(14) for change in body weight at an optimal dose of 1 mg/kg/injection; format: functional, Mus musculus
P388 [25] = assay: Compound was evaluated in vivo for antitumor activity after intraperitoneal administration against P388/L-PAM(14) for % increase in life span at an optimal dose of 0.1 mg/kg/injection at 1,2,3,4 day schedule.; format: functional; conditions: Mus musculus, P388, ip
P388 [26] = assay: Compound was evaluated in vivo for antitumor activity after intraperitoneal administration against P388/L-PAM(14) for mortality range at an optimal dose of 0.5 mg/kg/injection at one day schedule.; format: functional, Mus musculus
P388 [27] = assay: Compound was evaluated in vivo for antitumor activity after intraperitoneal administration against P388 (1313) for tumor free survivors at an optimal dose of 0.25 mg/kg/injection; format: functional, Mus musculus
[28] = Compound was evaluated in vivo for antitumor activity against colon adenocarcinoma 38 after injecting the compound intravenously for median tumor burden; format: functional, Mus musculus
[29] = Compound was evaluated in vivo for antitumor activity against mammary adenocarcinoma 16/C after injecting the compound intravenously for optimal dose; format: functional, Mus musculus
Procedure, shortened: (§2)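 30-60 mg tumor fragments implanted sc by trocar on day 0 into C57Bl/6-derived hosts (B16) or C3H/He-derived hosts (16/C). Drug given iv on days 6, 9 and 13 (B16) or 6, 9 and 12 (16/C), 10 mice per group. Tumors measured by caliper. T/C % taken from median tumor burden of treated vs control groups on day 15 (B16) or day 14 (16/C). Body weight change per mouse recorded at nadir.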

[30] = Compound was evaluated in vivo for antitumor activity against mammary adenocarcinoma 16/C after injecting the compound intravenously for median; format: functional, Mus musculus
[31] = Compound was evaluated in vivo for antitumor activity against mammary adenocarcinoma 16/C after injecting the compound intravenously for median tumor burden; format: functional, Mus musculus; procedure, shortened: as §2
B16 [32] = assay: Compound was evaluated in vivo for antitumor activity against B16 melanoma after injecting the compound intravenously for toxicity related death.; format: functional, Mus musculus; procedure, shortened: as §2
P388 [33] = assay: Compound was evaluated in vivo for antitumor activity after intraperitoneal administration against P388 (1313) for mortality range at an optimal dose of 0.4 mg/kg/injection; format: functional, Mus musculus

Molecule `CN(C)CCCNc1ncnc2c1C(=O)C(N1CC1)=C(N1CC1)C2=O` has a T/C (B16 [1]) of 53%, a Total dose (B16 [2]) of 1.8 mg/kg and an Optimal dose (B16 [3]) of 0.2 mg/kg. The “Change in body weight” value [4] was 0.6 g mouse-1, the Optimal dose (M5076 [5]) was 1 mg/kg and the Toxicity (M5076 [6]) was 0. The Mortality (L1210 [7]) was 20 days, the Mortality (L1210 [8]) was 18 days and the “Change in body weight” value (L1210 [9]) was 0.4 g mouse-1. For the same molecule, the “Change in body weight” value (L1210 [10]) was 1.1 g mouse-1, the “Median day of death” value (L1210 [11]) was 14 and the “Median day of death” value (L1210 [12]) was 14. For the same molecule, the Mortality (L1210 [13]) was 14 days, the Mortality (L1210 [14]) was 14 days and the Total dose (L1210 [15]) was 0.5 mg/kg. The ILS at 0.5 mg/kg (L1210 [16]) was 27%, the “Change in body weight” value (P388 [17]) was 3.2 g mouse-1 and the “Median day of death” value (P388 [18]) was 20. The “Median day of death” value (P388 [19]) was 18, the “Median day of death” value (P388 [20]) was 19 and the Survivors (P388 [21]) was 0. The Survivors (P388 [22]) was 0, the Survivors (P388 [23]) was 0 and the “Change in body weight” value (P388 [24]) was -1.2 g mouse-1. For the same molecule, the ILS at 0.1 mg/kg (P388 [25]) was 0%, the Mortality (P388 [26]) was 22 days and the Survivors (P388 [27]) was 0. The Tumor burden [28] was 416, the Optimal dose [29] was 0.4 mg/kg and 0.2 mg/kg and the Tumor burden [30] was 895 mg. It also gave a Tumor burden [31] of 1265 mg, a Toxicity (B16 [32]) of 0 and a Mortality (P388 [33]) of 39 days.

Reference: ChEMBL document CHEMBL1125740, “Heterocyclic quinones. 17. A new in vivo active antineoplastic drug: 6,7-bis(1-aziridinyl)-4-[[3-(N,N-dimethylamino)propyl]amino]-5,8- quinazolinedione” (J Med Chem, 1991)
